Results taken from ChEMBL document CHEMBL4819134, “Design, synthesis and biological evaluation of imidazopyridazine derivatives containing isoquinoline group as potent MNK1/2 inhibitors” (Bioorg Med Chem, 2021).

How the values were obtained:
[1] = target: T1, MAP kinase-interacting serine/threonine-protein kinase 2 (Homo sapiens, UniProt Q9HBH9); assay: Inhibition of N-terminal GST-fused human full length recombinant MNK2 (1 to 465 residues) expressed in baculovirus-infected Sf21 cells using TATKSGSTTKNR as substrate preincubated with enzyme and substrate for 10 mins followed by ATP addition and measured after 40 mins by ADP-glo luminescence assay
Target sequence in this assay (Q9HBH9 whole entry, the tested form may be a part): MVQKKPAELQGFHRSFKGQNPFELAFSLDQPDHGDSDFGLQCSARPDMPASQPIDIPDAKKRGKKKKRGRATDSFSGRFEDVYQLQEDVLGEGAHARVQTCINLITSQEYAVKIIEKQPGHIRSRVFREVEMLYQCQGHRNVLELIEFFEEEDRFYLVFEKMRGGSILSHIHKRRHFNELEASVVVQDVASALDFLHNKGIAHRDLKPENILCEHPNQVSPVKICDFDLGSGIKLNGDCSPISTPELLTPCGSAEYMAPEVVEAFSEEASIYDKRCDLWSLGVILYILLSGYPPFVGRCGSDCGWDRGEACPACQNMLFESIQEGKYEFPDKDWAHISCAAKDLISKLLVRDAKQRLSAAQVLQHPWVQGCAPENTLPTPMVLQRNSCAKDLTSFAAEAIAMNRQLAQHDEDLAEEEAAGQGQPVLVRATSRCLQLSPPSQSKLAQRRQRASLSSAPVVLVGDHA

[2] = target: T2, MAP kinase-interacting serine/threonine-protein kinase 1 (Homo sapiens, UniProt Q9BUB5); conditions: Sf21, dose 500.0 nM, time 50.0 min
Target sequence in this assay (Q9BUB5 whole entry, looked up, the tested form may be a part): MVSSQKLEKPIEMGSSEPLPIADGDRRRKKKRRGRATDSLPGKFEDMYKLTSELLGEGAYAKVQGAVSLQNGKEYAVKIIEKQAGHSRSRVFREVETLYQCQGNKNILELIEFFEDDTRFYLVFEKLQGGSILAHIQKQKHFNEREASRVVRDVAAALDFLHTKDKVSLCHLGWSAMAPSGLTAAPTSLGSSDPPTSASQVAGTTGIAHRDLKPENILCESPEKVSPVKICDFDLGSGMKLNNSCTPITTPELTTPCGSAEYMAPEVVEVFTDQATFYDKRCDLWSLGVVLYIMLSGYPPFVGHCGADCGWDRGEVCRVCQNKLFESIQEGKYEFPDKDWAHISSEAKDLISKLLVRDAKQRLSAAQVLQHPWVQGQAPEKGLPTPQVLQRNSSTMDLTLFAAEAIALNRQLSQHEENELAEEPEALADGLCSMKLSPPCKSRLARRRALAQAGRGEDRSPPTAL

[3] = target: T2, MAP kinase-interacting serine/threonine-protein kinase 1; assay: Inhibition of N-terminal GST-fused human full length recombinant MNK1 (1 to 424 residues) expressed in baculovirus-infected Sf21 cells using TATKSGSTTKNR as substrate preincubated with enzyme and substrate for 10 mins followed by ATP addition and measured after 40 mins by ADP-glo luminescence assay
Target sequence in this assay (Q9BUB5 whole entry, the tested form may be a part): as the sequence (Q9BUB5 whole entry, looked up, the tested form may be a part) above

[4] = target: T1, MAP kinase-interacting serine/threonine-protein kinase 2; conditions: Sf21, dose 500.0 nM, time 50.0 min
Target sequence in this assay (Q9HBH9 whole entry, looked up, the tested form may be a part): as the sequence (Q9HBH9 whole entry, the tested form may be a part) above

TMD8 [5] = assay: Antiproliferative activity against human TMD8 cells assessed as reduction in cell viability incubated for 72 hrs by MTT assay; type: functional, cell-based; conditions: TMD8, 72 h
Method in brief: (§1)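 Lymphoma cells seeded and grown 12 h, then exposed to serial compound concentrations in medium with 1‰ DMSO, each in triplicate, for 72 h. DMSO-only control. Viability read by MTT and normalized to DMSO control. IC50 derived by Logit method, mean ± SD of three independent determinations.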

DOHH-2 = assay: Antiproliferative activity against human DOHH-2 cells assessed as reduction in cell viability incubated for 72 hrs by MTT assay; type: functional, cell-based; conditions: DOHH-2, 72 h; method in brief: as §1
TMD8 [6] = assay: Induction of apoptosis in human TMD8 cells assessed as early apoptotic cells at 1 uM incubated for 24 hrs by AnnexinV-FITC/PE staining based flow cytometry (reference value: 4.35%); type: functional
Method in brief: (§2)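 TMD-8 cells seeded at 1 × 10^5 per 2 mL well and treated 24 h at 0.25, 0.5 or 1 μM, with DMSO control. Cells washed twice in cold PBS and resuspended in binding buffer. Stained with annexin V-FITC for 15 min, then PI for 5 min, both at 37 °C in the dark. Analysed by flow cytometry.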

TMD8 [7] = assay: Induction of apoptosis in human TMD8 cells assessed as viable cells at 1 uM incubated for 24 hrs by AnnexinV-FITC/PE staining based flow cytometry (reference value: 94.2%); type: functional; conditions: read-out: Activity; method in brief: as §2
[8] = target: T3, Interleukin-1 receptor-associated kinase 4 (Homo sapiens) (UniProt Q9NWZ3); assay: Inhibition of IRAK4 (unknown origin) at 500 nM
T3 sequence (whole entry): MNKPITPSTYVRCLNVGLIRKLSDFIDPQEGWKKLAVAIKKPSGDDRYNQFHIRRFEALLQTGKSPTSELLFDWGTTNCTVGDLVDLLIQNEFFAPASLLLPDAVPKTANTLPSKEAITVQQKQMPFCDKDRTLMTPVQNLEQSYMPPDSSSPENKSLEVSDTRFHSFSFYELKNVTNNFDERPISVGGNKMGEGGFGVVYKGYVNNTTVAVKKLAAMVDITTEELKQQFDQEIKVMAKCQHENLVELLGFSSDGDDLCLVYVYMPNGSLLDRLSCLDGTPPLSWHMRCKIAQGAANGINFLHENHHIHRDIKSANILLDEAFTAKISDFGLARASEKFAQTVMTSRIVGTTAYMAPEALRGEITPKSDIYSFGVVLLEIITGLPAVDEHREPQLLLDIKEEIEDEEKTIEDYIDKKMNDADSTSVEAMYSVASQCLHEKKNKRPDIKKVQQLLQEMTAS

TMD8 [9] = assay: Induction of apoptosis in human TMD8 cells assessed as necrotic cells at 1 uM incubated for 24 hrs by AnnexinV-FITC/PE staining based flow cytometry (reference value: 0%); type: functional; method in brief: as §2
TMD8 [10] = assay: Induction of apoptosis in human TMD8 cells assessed as necrotic cells at 0.25 uM incubated for 24 hrs by AnnexinV-FITC/PE staining based flow cytometry (reference value: 0%); type: functional; method in brief: as §2
[11] = target: Cyclin-dependent kinase 1 (Homo sapiens) (UniProt P06493); assay: Inhibition of CDK1 (unknown origin) at 500 nM
Cyclin-dependent kinase 1 (Homo sapiens), sequence (P06493 whole entry, looked up): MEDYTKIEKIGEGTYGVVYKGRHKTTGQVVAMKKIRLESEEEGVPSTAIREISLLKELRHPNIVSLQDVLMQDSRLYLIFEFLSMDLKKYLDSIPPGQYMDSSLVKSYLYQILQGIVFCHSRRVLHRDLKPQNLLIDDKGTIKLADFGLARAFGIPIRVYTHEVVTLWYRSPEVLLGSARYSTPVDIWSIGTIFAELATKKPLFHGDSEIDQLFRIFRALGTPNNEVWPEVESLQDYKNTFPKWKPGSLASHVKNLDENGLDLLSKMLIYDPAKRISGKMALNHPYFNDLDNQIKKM

TMD8 [12] = assay: Induction of apoptosis in human TMD8 cells assessed as early apoptotic cells at 0.5 uM incubated for 24 hrs by AnnexinV-FITC/PE staining based flow cytometry (reference value: 4.35%); type: functional; method in brief: as §2
TMD8 [13] = assay: Induction of apoptosis in human TMD8 cells assessed as late apoptotic cells at 0.25 uM incubated for 24 hrs by AnnexinV-FITC/PE staining based flow cytometry (reference value: 1.44%); type: functional; method in brief: as §2
[14] = target: Tyrosine-protein kinase JAK1 (Homo sapiens) (UniProt P23458); assay: Inhibition of JAK1 (unknown origin) at 500 nM
Tyrosine-protein kinase JAK1 (Homo sapiens), sequence (P23458 whole entry): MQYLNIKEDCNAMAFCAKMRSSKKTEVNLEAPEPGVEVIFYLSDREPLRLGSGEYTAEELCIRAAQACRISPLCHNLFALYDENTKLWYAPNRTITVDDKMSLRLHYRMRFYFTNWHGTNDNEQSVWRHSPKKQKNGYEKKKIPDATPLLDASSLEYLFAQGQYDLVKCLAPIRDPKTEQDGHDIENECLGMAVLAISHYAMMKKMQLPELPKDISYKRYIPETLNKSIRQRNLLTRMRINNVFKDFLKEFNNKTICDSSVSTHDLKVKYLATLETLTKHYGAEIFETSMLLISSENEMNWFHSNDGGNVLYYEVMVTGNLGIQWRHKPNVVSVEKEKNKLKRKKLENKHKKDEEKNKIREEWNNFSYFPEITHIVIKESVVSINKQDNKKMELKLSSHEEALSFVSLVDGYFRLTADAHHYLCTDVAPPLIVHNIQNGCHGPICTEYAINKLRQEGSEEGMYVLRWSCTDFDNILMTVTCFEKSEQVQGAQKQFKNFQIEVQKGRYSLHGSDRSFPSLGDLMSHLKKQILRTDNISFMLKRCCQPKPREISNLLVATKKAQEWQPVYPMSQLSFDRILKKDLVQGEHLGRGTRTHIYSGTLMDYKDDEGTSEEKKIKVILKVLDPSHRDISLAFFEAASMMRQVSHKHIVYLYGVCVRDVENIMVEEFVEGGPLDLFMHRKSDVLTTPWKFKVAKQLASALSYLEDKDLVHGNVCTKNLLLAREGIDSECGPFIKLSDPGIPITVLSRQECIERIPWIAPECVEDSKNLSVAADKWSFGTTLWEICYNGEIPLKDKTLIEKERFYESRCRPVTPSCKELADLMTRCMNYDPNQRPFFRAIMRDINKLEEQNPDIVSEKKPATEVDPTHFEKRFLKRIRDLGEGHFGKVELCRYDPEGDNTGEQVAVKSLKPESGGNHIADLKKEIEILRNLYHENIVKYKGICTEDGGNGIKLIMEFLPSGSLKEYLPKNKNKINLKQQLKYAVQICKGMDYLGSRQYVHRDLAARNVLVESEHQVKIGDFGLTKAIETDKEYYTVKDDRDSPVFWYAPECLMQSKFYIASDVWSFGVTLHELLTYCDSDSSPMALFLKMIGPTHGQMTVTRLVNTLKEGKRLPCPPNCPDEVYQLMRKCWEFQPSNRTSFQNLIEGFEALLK

TMD8 [15] = assay: Induction of apoptosis in human TMD8 cells assessed as viable cells at 0.5 uM incubated for 24 hrs by AnnexinV-FITC/PE staining based flow cytometry (reference value: 94.2%); type: functional; conditions: read-out: Activity; method in brief: as §2
[16] = target: Macrophage colony-stimulating factor 1 receptor (Homo sapiens) (UniProt P07333); assay: Inhibition of CSF1R (unknown origin) at 500 nM
Macrophage colony-stimulating factor 1 receptor (Homo sapiens), sequence (P07333 whole entry): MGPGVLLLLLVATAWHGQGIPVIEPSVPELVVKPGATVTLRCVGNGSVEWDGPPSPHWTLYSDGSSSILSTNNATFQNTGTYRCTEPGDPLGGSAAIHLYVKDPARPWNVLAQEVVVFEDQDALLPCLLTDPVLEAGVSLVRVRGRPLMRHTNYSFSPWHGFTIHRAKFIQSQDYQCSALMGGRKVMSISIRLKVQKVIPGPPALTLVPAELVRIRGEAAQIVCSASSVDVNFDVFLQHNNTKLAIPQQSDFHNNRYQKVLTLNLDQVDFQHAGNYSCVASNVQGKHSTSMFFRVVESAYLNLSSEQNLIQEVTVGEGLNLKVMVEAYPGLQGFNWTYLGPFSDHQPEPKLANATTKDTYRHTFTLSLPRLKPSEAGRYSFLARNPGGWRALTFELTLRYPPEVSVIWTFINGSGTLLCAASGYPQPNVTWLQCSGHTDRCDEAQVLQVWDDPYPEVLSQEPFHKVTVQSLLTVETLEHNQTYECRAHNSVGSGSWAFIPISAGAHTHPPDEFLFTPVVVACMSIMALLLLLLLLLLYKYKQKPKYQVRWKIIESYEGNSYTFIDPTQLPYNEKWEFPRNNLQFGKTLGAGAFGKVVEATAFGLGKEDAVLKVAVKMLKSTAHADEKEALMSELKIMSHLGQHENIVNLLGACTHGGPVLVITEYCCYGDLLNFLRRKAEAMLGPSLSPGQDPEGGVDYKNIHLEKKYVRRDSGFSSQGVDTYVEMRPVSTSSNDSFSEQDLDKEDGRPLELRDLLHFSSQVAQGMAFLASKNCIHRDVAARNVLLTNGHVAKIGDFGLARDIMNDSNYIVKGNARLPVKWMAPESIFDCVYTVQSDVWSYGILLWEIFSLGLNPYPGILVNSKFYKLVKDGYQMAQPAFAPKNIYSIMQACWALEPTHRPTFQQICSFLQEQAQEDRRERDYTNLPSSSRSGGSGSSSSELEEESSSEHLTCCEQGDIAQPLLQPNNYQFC

TMD8 [17] = assay: Induction of apoptosis in human TMD8 cells assessed as early apoptotic cells at 0.25 uM incubated for 24 hrs by AnnexinV-FITC/PE staining based flow cytometry (reference value: 4.35%); type: functional; method in brief: as §2
[18] = target: AMP-activated protein kinase, AMPK (Homo sapiens) (UniProt P54646+O43741+P54619+Q9UGJ0+Q9Y478+Q13131+Q9UGI9); assay: Inhibition of AMPK (unknown origin) at 500 nM; type: protein-complex assay
TMD8 [19] = assay: Induction of apoptosis in human TMD8 cells assessed as necrotic cells at 0.5 uM incubated for 24 hrs by AnnexinV-FITC/PE staining based flow cytometry (reference value: 0%); type: functional; method in brief: as §2
TMD8 [20] = assay: Induction of apoptosis in human TMD8 cells assessed as late apoptotic cells at 0.5 uM incubated for 24 hrs by AnnexinV-FITC/PE staining based flow cytometry (reference value: 1.44%); type: functional; method in brief: as §2
TMD8 [21] = assay: Induction of apoptosis in human TMD8 cells assessed as viable cells at 0.25 uM incubated for 24 hrs by AnnexinV-FITC/PE staining based flow cytometry (reference value: 94.2%); type: functional; conditions: read-out: Activity; method in brief: as §2
TMD8 [22] = assay: Induction of apoptosis in human TMD8 cells assessed as late apoptotic cells at 1 uM incubated for 24 hrs by AnnexinV-FITC/PE staining based flow cytometry (reference value: 1.44%); type: functional; method in brief: as §2
[23] = target: Tyrosine-protein kinase BTK (Homo sapiens) (UniProt Q06187); assay: Inhibition of BTK (unknown origin) at 500 nM
Tyrosine-protein kinase BTK (Homo sapiens), sequence (Q06187 whole entry): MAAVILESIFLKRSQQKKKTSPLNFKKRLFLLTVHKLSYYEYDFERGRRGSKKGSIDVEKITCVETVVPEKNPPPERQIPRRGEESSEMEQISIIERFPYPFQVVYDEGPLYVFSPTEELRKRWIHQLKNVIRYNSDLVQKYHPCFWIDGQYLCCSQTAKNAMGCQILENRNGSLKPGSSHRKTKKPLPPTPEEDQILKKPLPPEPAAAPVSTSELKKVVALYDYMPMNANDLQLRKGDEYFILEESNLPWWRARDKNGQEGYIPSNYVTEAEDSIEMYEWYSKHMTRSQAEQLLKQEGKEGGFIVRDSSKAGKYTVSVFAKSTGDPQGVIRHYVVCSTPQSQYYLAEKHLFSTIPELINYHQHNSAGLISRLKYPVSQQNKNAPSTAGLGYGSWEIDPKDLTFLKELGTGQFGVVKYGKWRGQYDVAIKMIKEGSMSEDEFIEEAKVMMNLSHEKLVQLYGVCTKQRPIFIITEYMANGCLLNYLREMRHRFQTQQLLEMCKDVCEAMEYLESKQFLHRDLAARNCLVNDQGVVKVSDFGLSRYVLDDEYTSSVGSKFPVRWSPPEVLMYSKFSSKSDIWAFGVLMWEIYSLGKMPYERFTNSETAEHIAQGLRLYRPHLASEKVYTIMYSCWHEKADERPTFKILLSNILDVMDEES

Row | IC50 [1] [µM] | inhibition [2] [%] | IC50 [3] [µM] | inhibition [4] [%] | Compound | IC50 (TMD8 [5]) [µM] | IC50 (DOHH-2) [µM] | further results
1 | 0.636 | 71 | 0.154 | 21 | O=C(c1ccc(-c2ccc3ncc(-c4cnc5ccccc5c4)n3c2)cc1)N1CCOCC1 | – | – | –
2 | – | 73.5 | – | 49.9 | O=C(c1ccc(-c2ccc3ncc(-c4ccc5ncccc5c4)n3c2)cc1)N1CCNCC1 | – | – | –
3 | 0.0029 | 98.7 | 0.0094 | 77.7 | O=C(c1ccc(-c2ccc3ncc(-c4ccc5cnccc5c4)n3c2)cc1)N1CCNCC1 | 6.64 | 8.68 | –
4 | 0.0157 | – | 0.0145 | – | NC1CCN(C(=O)c2ccc(-c3ccc4ncc(-c5ccc6cnccc6c5)n4n3)cc2)CC1 | 2.08 | 0.541 | –
5 | 0.0066 | – | 0.0094 | – | N[C@@H]1CCCN(C(=O)c2ccc(-c3ccc4ncc(-c5ccc6cnccc6c5)n4n3)cc2)C1 | 2.42 | 0.4 | –
6 | 0.0512 | 70.7 | 0.0676 | 68.1 | O=C(c1ccc(-c2ccc3ncc(-c4cnc5ccccc5c4)n3c2)cc1)N1CCNCC1 | – | – | –
7 | – | 62.8 | – | 2.41 | O=C(c1ccc(-c2ccc3ncc(-c4ccc5ncccc5c4)n3c2)cc1)N1CCC(N2CCCCC2)CC1 | – | – | –
8 | 0.0025 | – | 0.0025 | – | N[C@H]1CCCN(C(=O)c2ccc(-c3ccc4ncc(-c5ccc6cnccc6c5)n4c3)cc2)C1 | 3.46 | 6.73 | –
9 | 0.0032 | 87.8 | 0.004 | 77.7 | O=C(c1ccc(-c2ccc3ncc(-c4ccc5cnccc5c4)n3c2)cc1)N1CCC(N2CCOCC2)CC1 | 4.26 | 7.55 | –
10 | 0.0034 | 103 | 0.0023 | 97.3 | N[C@H]1CCCN(C(=O)c2ccc(-c3ccc4ncc(-c5ccc6cnccc6c5)n4n3)cc2)C1 | 0.39 | 0.409 | Activity (TMD8 [6]): 9.3%; viability at 1 µM (TMD8 [7]): 12.5%; inhibition [8]: 22.3%; Activity (TMD8 [9]): 0%; Activity (TMD8 [10]): 0%; inhibition [11]: 5.01%; Activity (TMD8 [12]): 9.42%; Activity (TMD8 [13]): 19.8%; inhibition [14]: 6.5%; viability at 0.5 µM (TMD8 [15]): 44.6%; inhibition [16]: 11.6%; Activity (TMD8 [17]): 30%; inhibition [18]: 10.2%; Activity (TMD8 [19]): 0.037%; Activity (TMD8 [20]): 45.9%; viability at 0.25 µM (TMD8 [21]): 50.2%; Activity (TMD8 [22]): 78.2%; inhibition [23]: 4.1%
11 | – | – | – | – | N#Cc1ccc(-c2cnc3ccc(-c4ccc(C(=O)N5CCOCC5)cc4)cn23)cc1 [TINODASERTIB] | 2.14 | 1.62 | –
12 | 0.0257 | 93.7 | 0.007 | 106 | O=C(c1ccc(-c2ccc3ncc(-c4ccc5cnccc5c4)n3c2)cc1)N1CCOCC1 | – | – | –
13 | 0.216 | 74.7 | 0.371 | 64 | O=C(c1ccc(-c2ccc3ncc(-c4ccc5ncccc5c4)n3c2)cc1)N1CCOCC1 | – | – | –
14 | 0.0089 | – | 0.0077 | – | N[C@@H]1CCCN(C(=O)c2ccc(-c3ccc4ncc(-c5ccc6cnccc6c5)n4c3)cc2)C1 | 2.3 | 6.28 | –
15 | 0.0015 | 92.9 | 0.0024 | 74.7 | O=C(c1ccc(-c2ccc3ncc(-c4ccc5cnccc5c4)n3c2)cc1)N1CCC(N2CCCCC2)CC1 | 4.01 | 3.82 | –
16 | – | 71 | – | 48.8 | O=C(c1ccc(-c2ccc3ncc(-c4cnc5ccccc5c4)n3c2)cc1)N1CCC(N2CCCCC2)CC1 | – | – | –
17 | 0.0168 | – | 0.0052 | – | NC1CCN(C(=O)c2ccc(-c3ccc4ncc(-c5ccc6cnccc6c5)n4c3)cc2)CC1 | 2.06 | 8.3 | –
18 | 0.0267 | – | 0.042 | – | N[C@@H]1CCCN(C(=O)c2ccc(-c3cn4c(-c5ccc6cnccc6c5)cnc4cn3)cc2)C1 | 3.1 | 3.25 | –
19 | 0.0194 | – | 0.0273 | – | N[C@H]1CCCN(C(=O)c2ccc(-c3cn4c(-c5ccc6cnccc6c5)cnc4cn3)cc2)C1 | 2.56 | 5.19 | –
20 | 0.0185 | – | 0.0321 | – | NC1CCN(C(=O)c2ccc(-c3cn4c(-c5ccc6cnccc6c5)cnc4cn3)cc2)CC1 | 7.57 | 12 | –
21 | – | 40.6 | – | 18.7 | O=C(c1ccc(-c2ccc3ncc(-c4cnc5ccccc5c4)n3c2)cc1)N1CCC(N2CCOCC2)CC1 | – | – | –
22 | – | 49.8 | – | 34.9 | O=C(c1ccc(-c2ccc3ncc(-c4ccc5ncccc5c4)n3c2)cc1)N1CCC(N2CCOCC2)CC1 | – | – | –
